Experiments:
Format in all cases: functional
SK-OV-3 = experiment: Growth inhibition of human SKOV3 cells assessed tumor cell growth at 10^-5 M; design: scale not given: the % may be the effect or the level left
Method in brief: (§1)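 NCI 60-human-tumor-cell-line panel screen. Each compound was tested at a single concentration of 10^-5 M, and percent growth of tumor cells was recorded for each cell line. Growth inhibition was expressed from these percent-growth values.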

SK-MEL-28 = experiment: Growth inhibition of human SK-MEL-28 cells; settings: for CC50: read-out: LC50 (the source's name)
SW-620 = experiment: Growth inhibition of human SW620 cells assessed tumor cell growth at 10^-5 M; design: scale not given: the % may be the effect or the level left
Method in brief: (§2)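 Single-dose screen at 10^-5 M across the 60 human tumor cell line panel, run to NCI standards. The value is the percent growth of each cell line in the presence of compound. Compounds active at this dose moved on to five-concentration testing (10^-4 to 10^-8 M).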

T47D = experiment: Growth inhibition of human T47D cells assessed tumor cell growth at 10^-5 M; design: scale not given: the % may be the effect or the level left; method in brief: as §2
KM12 = experiment: Growth inhibition of human KM12 cells assessed tumor cell growth at 10^-5 M; design: scale not given: the % may be the effect or the level left; method in brief: as §1
EKVX = experiment: Growth inhibition of human EKVX cells assessed tumor cell growth at 10^-5 M; design: scale not given: the % may be the effect or the level left; method in brief: as §1
LOX IMVI = experiment: Growth inhibition of human LOXIMVI cells; settings: for CC50: read-out: LC50 (the source's name)
MCF7 = experiment: Growth inhibition of human MCF7 cells; settings: for CC50: read-out: LC50 (the source's name)
HOP-92 = experiment: Growth inhibition of human HOP92 cells; settings: for CC50: read-out: LC50 (the source's name)
A549 = experiment: Growth inhibition of human A549 cells assessed tumor cell growth at 10^-5 M; design: scale not given: the % may be the effect or the level left; method in brief: as §1
HT-29 = experiment: Growth inhibition of human HT-29 cells assessed tumor cell growth at 10^-5 M; design: scale not given: the % may be the effect or the level left; method in brief: as §1
SF-268 = experiment: Growth inhibition of human SF268 cells assessed tumor cell growth at 10^-5 M; design: scale not given: the % may be the effect or the level left; method in brief: as §1
UACC-62 = experiment: Growth inhibition of human UACC62 cells assessed tumor cell growth at 10^-5 M; design: scale not given: the % may be the effect or the level left; method in brief: as §2

SMILES: O=C1/C(=C\c2coc3ccccc3c2=O)c2ccccc2N1c1c(Cl)cccc1Cl
- Activity (SK-OV-3): 74.8%
- GI50 (SK-MEL-28): 3.8 µM
- CC50 (SK-MEL-28): > 100 µM
- Activity (SW-620): 35%
- Activity (T47D): 30.04%
- Activity (KM12): 27.09%
- Activity (EKVX): 33.14%
- GI50 (LOX IMVI): 1.5 µM
- CC50 (LOX IMVI): 57.5 µM
- GI50 (MCF7): 3.2 µM
- CC50 (MCF7): > 100 µM
- GI50 (HOP-92): 4.7 µM
- CC50 (HOP-92): > 100 µM
- Activity (A549): 26.65%
- Activity (HT-29): 47.62%
- Activity (SF-268): 31.99%
- Activity (UACC-62): 36.62%

SMILES: O=C1Nc2ccccc2/C1=C/c1cn(C(=O)c2c(Cl)cccc2Cl)c2ccccc12
- Activity (SK-OV-3): 71.8%
- Activity (SW-620): 45.4%
- Activity (T47D): 47.7%
- Activity (KM12): 54.7%
- Activity (EKVX): 81.4%
- GI50 (LOX IMVI): 1.6 µM
- CC50 (LOX IMVI): 6.6 µM
- GI50 (HOP-92): 1.5 µM
- CC50 (HOP-92): > 100 µM
- Activity (A549): 36.7%
- Activity (HT-29): 69.6%
- Activity (SF-268): 56.5%
- Activity (UACC-62): 36.7%

SMILES: CC1=NN(c2cccc(Cl)c2)C(=O)/C1=C\C=C\c1ccccc1
- Activity (SK-OV-3): 48.42%
- GI50 (SK-MEL-28): 2 µM
- CC50 (SK-MEL-28): 8.9 µM
- Activity (SW-620): 1.26%
- Activity (T47D): 41.86%
- Activity (KM12): 16.12%
- Activity (EKVX): 87.07%
- GI50 (LOX IMVI): 1.4 µM
- CC50 (LOX IMVI): 6.7 µM
- GI50 (MCF7): 1.1 µM
- CC50 (MCF7): > 100 µM
- GI50 (HOP-92): 4.6 µM
- CC50 (HOP-92): > 100 µM
- Activity (A549): 94.48%
- Activity (HT-29): -29.51%
- Activity (SF-268): 75.5%
- Activity (UACC-62): 28.21%

SMILES: CC1=NN(c2cccc(Cl)c2)C(=O)/C1=C\c1c(O)ccc2ccccc12
- Activity (SK-OV-3): 28.27%
- Activity (SW-620): 30.97%
- Activity (T47D): 2.21%
- Activity (KM12): 21.17%
- Activity (EKVX): 51.27%
- GI50 (LOX IMVI): > 100 µM
- CC50 (LOX IMVI): > 100 µM
- Activity (A549): 60.45%
- Activity (HT-29): 13.48%
- Activity (SF-268): 47.23%
- Activity (UACC-62): 82.71%

SMILES: O=C1/C(=C\c2ccccn2)c2ccccc2N1c1c(Cl)cccc1Cl
- Activity (SK-OV-3): 39.19%
- Activity (SW-620): -56.9%
- Activity (T47D): 12.74%
- Activity (KM12): -2.11%
- Activity (EKVX): 27.21%
- GI50 (LOX IMVI): 1.7 µM
- CC50 (LOX IMVI): 6.4 µM
- Activity (A549): 50.33%
- Activity (HT-29): 10.75%
- Activity (SF-268): 7.81%
- Activity (UACC-62): 24.91%
